Calls of active or inactive are those of the source.
Assays:
[1] = target: T1, Adenosine receptor A1 (Homo sapiens, UniProt P30542); test: Inverse agonist activity at human A1AR expressed in CHO cells assessed as increase in forskolin-stimulated cAMP production by alphascreen assay; format: functional, cell-based
T1 sequence (P30542 whole entry): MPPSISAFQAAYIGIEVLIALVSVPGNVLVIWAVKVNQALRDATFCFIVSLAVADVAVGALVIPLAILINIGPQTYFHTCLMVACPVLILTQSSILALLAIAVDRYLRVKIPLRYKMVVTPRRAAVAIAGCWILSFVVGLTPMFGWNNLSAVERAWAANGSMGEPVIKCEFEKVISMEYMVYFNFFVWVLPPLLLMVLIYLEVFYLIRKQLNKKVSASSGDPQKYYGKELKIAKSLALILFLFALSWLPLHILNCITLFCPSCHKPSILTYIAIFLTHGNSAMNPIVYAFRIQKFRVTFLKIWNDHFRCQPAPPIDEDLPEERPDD
Method in brief: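 Compounds at 1 nM to 1 µM. cAMP rise measured by AlphaScreen. EC50 from sigmoid fit. Four independent experiments in triplicate.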

[2] = target: T2, Adenosine receptor A2b (Homo sapiens, UniProt P29275); test: Agonist activity at human A2B expressed in CHO cells assessed as stimulation of cAMP production by alphascreen assay; format: functional, cell-based
T2 sequence (P29275 whole entry): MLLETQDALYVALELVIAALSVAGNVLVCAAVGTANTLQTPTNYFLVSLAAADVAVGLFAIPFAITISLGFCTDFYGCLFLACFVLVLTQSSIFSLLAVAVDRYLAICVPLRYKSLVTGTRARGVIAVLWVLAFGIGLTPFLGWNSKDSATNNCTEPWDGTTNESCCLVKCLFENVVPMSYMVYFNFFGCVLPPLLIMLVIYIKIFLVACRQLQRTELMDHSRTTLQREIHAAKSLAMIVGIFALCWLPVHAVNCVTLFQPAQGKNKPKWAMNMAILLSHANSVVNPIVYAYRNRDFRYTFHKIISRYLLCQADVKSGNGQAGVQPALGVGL
Method in brief: (§1)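 Compounds tested alone at final 1 nM to 1 µM. cAMP measured by AlphaScreen. Efficacy taken at 1 µM relative to NECA 1 µM (=100%). Four independent experiments in triplicate.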

[3] = target: T3, Adenosine receptor A1 (Homo sapiens) (UniProt P30542); test: Inverse agonist activity at human A1AR expressed in CHO cells assessed as increase in forskolin-stimulated cAMP production by alphascreen assay relative to DPCPX; format: functional, cell-based
T3 sequence (whole entry): T1 sequence (P30542 whole entry)
Method in brief: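 Compounds at 1 nM to 1 µM. cAMP rise measured by AlphaScreen. EC50 from sigmoid fit. […] Four independent experiments in triplicate.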

[4] = test system: Mus musculus; test: (§2) Antinociceptive activity in CD-1 albino mouse model of oxaliplatin-induced neuropathic pain assessed as increase in licking latency at 0.01 to 0.3 mg/kg, po treated on day 15 post oxaliplatin treatment and measured at 15 to 45 mins post dose by cold plate test; format: functional, organism-based
Method in brief: (§3)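 Male CD-1 mice (22–25 g) given oxaliplatin 2.4 mg/kg i.p. in 5% glucose on days 1-2, 5-9 and 12-14. On day 15, single oral dose (test compounds in 1% CMC). Cold plate at 4 °C, latency to paw licking or lifting, 60 s cut-off, read 15–60 min post dose. 10 mice/group in two sets. ANOVA with Bonferroni.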

[5] = test system: Mus musculus; test: as §2, with “at” for “at 0.01 to”, “60” for “45”, “dose in presence of nonspecific nAChR antagonist mecamylamine” for “dose”; format: functional, organism-based
Method in brief: (§4)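 Oxaliplatin neuropathy in male CD-1 mice (2.4 mg/kg i.p., 10 injections, days 1-14). Day 15: mecamylamine 2 mg/kg i.p. or methyllycaconitine 6 mg/kg i.p. given 15 min before the oral dose. Cold plate (4 °C) licking/lifting latency with 60 s cut-off, measured over time after dosing. 10 mice/group, two sets.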

[6] = test system: Mus musculus; test: as §2, with “at” for “at 0.01 to”, “60” for “45”, “dose in presence of alpha7 nAChR antagonist methyllycaconitine” for “dose”; format: functional, organism-based; method in brief: as §4
[7] = test system: CHO; test: Effect on cAMP level in wild-type CHO cells at 0.001 to 1 uM by alphascreen assay; format: functional, cell-based; details: Cricetulus griseus
Method in brief: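 Compounds at 1 nM to 1 µM final concentrations. cAMP quantified with AlphaScreen kit. Four independent experiments, each in triplicate.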

[8] = target: T4, Adenosine receptor A2a (Homo sapiens, UniProt P29274); test: Displacement of [3H]ZM241385 from human A2AR expressed in CHO cell membranes measured after 60 mins by scintillation counting method
T4 sequence (P29274 whole entry): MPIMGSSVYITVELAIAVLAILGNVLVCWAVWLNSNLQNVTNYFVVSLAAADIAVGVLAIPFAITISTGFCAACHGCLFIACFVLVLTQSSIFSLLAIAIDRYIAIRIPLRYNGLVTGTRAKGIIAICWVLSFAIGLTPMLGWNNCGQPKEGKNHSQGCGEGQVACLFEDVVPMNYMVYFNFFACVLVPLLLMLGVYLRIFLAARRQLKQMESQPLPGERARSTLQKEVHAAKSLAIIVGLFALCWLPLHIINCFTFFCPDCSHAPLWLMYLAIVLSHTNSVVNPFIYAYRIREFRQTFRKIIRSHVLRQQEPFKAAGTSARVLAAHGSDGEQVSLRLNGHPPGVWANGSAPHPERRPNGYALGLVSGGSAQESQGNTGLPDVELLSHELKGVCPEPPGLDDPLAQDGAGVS
Method in brief: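 Nonspecific binding defined with 1 µM ZM241385. Filtered on GF/B, scintillation counted. Ki by Cheng–Prusoff. Percent inhibition at 1 µM. Four experiments in triplicate.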

[9] = target: T1, Adenosine receptor A1; test: Displacement of [3H]DPCPX from human A1AR expressed in CHO cell membranes measured after 90 mins by scintillation counting method
Method in brief: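 Nonspecific binding with 1 µM DPCPX. GF/B filtration and scintillation counting. Ki by Cheng–Prusoff. Inhibition % at 1 µM. Four experiments in triplicate.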

[10] = target: T2, Adenosine receptor A2b; test: Antagonist activity at human A2BR expressed in CHO cells assessed as inhibition of NECA-stimulated cAMP production by alphascreen assay; format: functional, cell-based
Method in brief: (§5)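 Compounds added at 1 nM to 1 µM final, with percent inhibition read at 1 µM. AlphaScreen cAMP read-out. IC50 by sigmoid non-linear regression. Four independent experiments in triplicate.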

[11] = target: T5, Adenosine receptor A2b (Homo sapiens) (UniProt P29275); test: Agonist activity at human A2B expressed in CHO cells assessed as stimulation of cAMP production at 1 uM by alphascreen assay relative to NECA; format: functional, cell-based; method in brief: as §1
T5 sequence (whole entry): T2 sequence (P29275 whole entry)

[12] = target: T6, Adenosine receptor A3 (Homo sapiens) (UniProt P0DMS8); test: Displacement of [125I]ABMECA from human A3R expressed in CHO cell membranes at 1 uM measured after 120 mins by scintillation counting method relative to control
T6 sequence (whole entry): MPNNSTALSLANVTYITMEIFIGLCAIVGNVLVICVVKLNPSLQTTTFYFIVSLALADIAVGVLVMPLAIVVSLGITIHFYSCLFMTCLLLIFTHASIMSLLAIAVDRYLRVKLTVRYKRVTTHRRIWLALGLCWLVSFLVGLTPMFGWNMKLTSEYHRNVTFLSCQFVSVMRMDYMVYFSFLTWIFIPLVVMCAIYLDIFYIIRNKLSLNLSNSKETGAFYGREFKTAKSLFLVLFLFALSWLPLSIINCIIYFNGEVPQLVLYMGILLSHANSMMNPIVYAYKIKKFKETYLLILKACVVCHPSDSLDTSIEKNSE
Method in brief: (§6)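 Nonspecific binding with 1 µM AB-MECA. GF/B filtration and counting. Ki via Cheng–Prusoff. Percent inhibition at 1 µM. Four experiments in triplicate.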

[13] = target: T4, Adenosine receptor A2a; test: Antagonist activity at human A2AR expressed in CHO cells assessed as inhibition of CGS21680-stimulated cAMP production by alphascreen assay; format: functional, cell-based
[14] = test system: Mus musculus; test: as §2, with “10” for “0.01 to 0.3”, “60” for “45”, “dose in presence of nonspecific nAChR antagonist mecamylamine” for “dose”; format: functional, organism-based; method in brief: as §4
[15] = test system: Mus musculus; test: Antinociceptive activity in CD-1 albino mouse model of oxaliplatin-induced neuropathic pain assessed as increase in licking latency at 10 mg/kg, po treated on day 15 post oxaliplatin treatment and measured at 15 to 60 mins post dose by cold plate test; format: functional, organism-based; method in brief: as §3
[16] = test system: Mus musculus; test: Antinociceptive activity in CD-1 albino mouse model of oxaliplatin-induced neuropathic pain assessed as increase in licking latency at 0.3 mg/kg, po treated on day 15 post oxaliplatin treatment and measured at 15 to 60 mins post dose by cold plate test; format: functional, organism-based; method in brief: as §3
[17] = target: T7, Adenosine receptor A3 (Homo sapiens, UniProt P0DMS8); test: Displacement of [125I]ABMECA from human A3R expressed in CHO cell membranes measured after 120 mins by scintillation counting method; method in brief: as §6
T7 sequence (P0DMS8 whole entry): T6 sequence (whole entry)

[18] = test system: Mus musculus; test: Antinociceptive activity in CD-1 albino mouse model of oxaliplatin-induced neuropathic pain assessed as increase in licking latency at 1 mg/kg, po treated on day 15 post oxaliplatin treatment and measured at 15 to 60 mins post dose by cold plate test; format: functional, organism-based; method in brief: as §3
[19] = test system: Mus musculus; test: Antinociceptive activity in CD-1 albino mouse model of oxaliplatin-induced neuropathic pain assessed as increase in licking latency at 0.1 to 0.3 mg/kg, po treated on day 15 post oxaliplatin treatment and measured at 15 to 45 mins post dose by cold plate test; format: functional, organism-based; method in brief: as §3
[20] = Half life in human plasma at 1 uM by LC-MS/MS analysis; format: ADME, cell-free
Method in brief: (§7)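 Analyte spiked at 1 µM into human plasma or heparinized Sprague-Dawley male rat plasma (or PBS). Incubated at 37°C for 0, 30, 60, 120 min in triplicate. Internal standard added, centrifuged, dried, reconstituted. Quantified by LC-MS/MS (ESI negative, MRM) against a 0–1 µM calibration. Half-life from concentration-time profile.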

[21] = target: T5, Adenosine receptor A2b (Homo sapiens); test: Antagonist activity at human A2BR expressed in CHO cells assessed as inhibition of NECA-stimulated cAMP production at 1 uM by alphascreen assay relative to control; format: functional, cell-based; method in brief: as §5
[22] = Half life in Sprague-Dawley rat plasma at 1 uM by LC-MS/MS analysis; format: ADME, cell-free; method in brief: as §7

EC50 [1] [nM] | EC50 [2] [nM] | Emax [3] [%] | Ki [8] [nM] | Ki [9] [nM] | IC50 [10] [nM] | Efficacy [11] [%] | inhibition [12] [%] | IC50 [13] [nM] | Compound | Activity [5] | Activity [6] | Activity [7] | further results
4.97 | > 1000 | 98 | 31 | 0.98 | 152 | 4 | 25 | 22 | N#Cc1c(N)nc(SCc2cccc(CO)c2)c(C#N)c1-c1ccco1 | inactive | inactive | inactive | Activity [4]: Active
 |  |  |  |  |  |  |  |  | Cn1c(=O)c2c(ncn2C)n(C)c1=O |  |  |  | Activity [14]: inactive; Activity [15]: Active
2.84 | > 1000 | 31 | 67 | 1.32 | 13 | 6 |  | 58 | N#Cc1c(N)nc(SCc2cccc(C(N)=O)c2)c(C#N)c1-c1ccco1 |  |  | inactive | Activity [16]: inactive; Ki [17]: 326 nM; Activity [18]: Active
1.43 | > 1000 | 35 | 68 | 7.22 |  | 7 | 26 | 313 | COC(=O)c1cccc(CSc2nc(N)c(C#N)c(-c3ccco3)c2C#N)c1 | inactive | inactive | inactive | Activity [19]: Active; half-life at 1 µM [20]: ≥ 4 h; inhibition [21]: 25%; half-life at 1 µM [22]: ≥ 4 h

From ChEMBL document CHEMBL4406810, “Modifications on the Amino-3,5-dicyanopyridine Core To Obtain Multifaceted Adenosine Receptor Ligands with Antineuropathic Activity” (J Med Chem, 2019)
